Laboratory results: BindingDB's records for doi:10.1021/acs.jmedchem.8b01529 (Boston University, 2019)

Molecular target: DNA-(apurinic or apyrimidinic site) endonuclease (Homo sapiens, UniProt P27695)
Assay: Inhibition of full length human APE1 assessed as reduction in endonuclease activity by measuring DNA cleavage of abasic sites using 6-FAM labelled two annealed oligonucleotides as AP site mimic substrate by fluorescence-based assay
Summary of the method: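 Purified full-length APE1 (0.25-1.25 nM) added at once to 50 nM annealed duplex: 5'-6-FAM-labelled AP-site-mimic strand paired with a quencher-labelled strand. Buffer 50 mM Tris, 1 mM MgCl2, 50 mM NaCl, pH 7.5. Compound in triplicate, 10-point 1:2 dilution from 100 μM. Fluorescence from cleavage read kinetically at five 1-min intervals. Reaction rate compared with DMSO vehicle.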

DNA-(apurinic or apyrimidinic site) endonuclease, sequence (P27695 whole entry): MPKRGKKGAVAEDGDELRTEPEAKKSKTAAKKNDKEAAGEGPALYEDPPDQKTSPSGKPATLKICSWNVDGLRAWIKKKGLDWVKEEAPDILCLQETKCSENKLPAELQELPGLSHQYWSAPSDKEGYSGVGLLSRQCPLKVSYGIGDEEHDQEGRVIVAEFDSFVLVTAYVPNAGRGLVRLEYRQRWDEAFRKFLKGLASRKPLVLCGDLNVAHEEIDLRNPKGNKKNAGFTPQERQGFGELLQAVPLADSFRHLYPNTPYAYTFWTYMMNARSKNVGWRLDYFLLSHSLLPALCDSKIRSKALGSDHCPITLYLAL

SMILES | IC50 [µM]
Cc1ccc(S(=O)(=O)n2cccc2[C@@H]2NC(=O)[C@H](Cc3c[nH]c4ccccc34)NC(=O)C(Oc3ccccc3)CCOC(=O)C/C=C/[C@@H]2C)cc1 (some centres not stated) | 5.4
Cc1ccc(S(=O)(=O)n2cccc2[C@@H]2NC(=O)[C@H](Cc3c[nH]c4ccccc34)NC(=O)C(c3ccccc3)CCOC(=O)C/C=C/[C@@H]2C)cc1 (some centres not stated) | 1.2
